Experimental data as given in ChEMBL document CHEMBL1141931, “Synthesis and evaluation of new antimalarial phenylurenyl chalcone derivatives” (J Med Chem, 2005).

Assays:
[1] = test system: Plasmodium falciparum; test: Inhibitory concentration against Plasmodium falciparum; format: functional, organism-based
Procedure, shortened: (§1)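 Chloroquine-resistant P. falciparum cultures were exposed to a range of compound concentrations for 48 h, starting at the ring stage. New ring forms were counted by FACS (flow cytometry), and parasitemia was compared with untreated controls to derive IC50.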

[2] = target: T1, Falcipain 2 (Plasmodium falciparum, UniProt Q9N6S8); test: Inhibitory concentration against recombinant Falcipain-2
T1 sequence (Q9N6S8 whole entry): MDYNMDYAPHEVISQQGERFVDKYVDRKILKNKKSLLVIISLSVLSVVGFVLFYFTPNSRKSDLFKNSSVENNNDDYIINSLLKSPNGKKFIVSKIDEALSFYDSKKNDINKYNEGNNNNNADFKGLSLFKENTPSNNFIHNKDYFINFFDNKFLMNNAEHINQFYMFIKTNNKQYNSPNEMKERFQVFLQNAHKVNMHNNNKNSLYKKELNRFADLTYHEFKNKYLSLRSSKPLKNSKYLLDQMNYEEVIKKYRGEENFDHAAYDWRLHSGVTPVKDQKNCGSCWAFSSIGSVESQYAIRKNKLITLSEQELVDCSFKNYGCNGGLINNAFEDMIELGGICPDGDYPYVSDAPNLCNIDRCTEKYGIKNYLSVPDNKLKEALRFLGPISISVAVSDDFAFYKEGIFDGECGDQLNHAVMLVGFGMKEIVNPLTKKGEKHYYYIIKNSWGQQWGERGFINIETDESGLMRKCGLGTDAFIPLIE

[3] = test system: Plasmodium falciparum; test: Inhibitory concentration against Plasmodium falciparum in FACS; format: functional, organism-based; procedure, shortened: as §1
[4] = organism: Mus musculus; test: Inhibition of hemoglobin hydrolysis in mice (Mus musculus) infected with Plasmodium berghei at 5 uM; format: functional
[5] = target: T1, Falcipain 2; test: Inhibitory concentration against falcipain-2; No significant effect impaired solubility
[6] = organism: Mus musculus; test: Inhibition of hemoglobin hydrolysis in mice (Mus musculus) infected with Plasmodium berghei at 100 uM; format: functional
[7] = target: T2, Histidine-rich protein PFHRP-II (Plasmodium falciparum) (UniProt P05227); details: Plasmodium berghei; 100 uM
T2 sequence (whole entry): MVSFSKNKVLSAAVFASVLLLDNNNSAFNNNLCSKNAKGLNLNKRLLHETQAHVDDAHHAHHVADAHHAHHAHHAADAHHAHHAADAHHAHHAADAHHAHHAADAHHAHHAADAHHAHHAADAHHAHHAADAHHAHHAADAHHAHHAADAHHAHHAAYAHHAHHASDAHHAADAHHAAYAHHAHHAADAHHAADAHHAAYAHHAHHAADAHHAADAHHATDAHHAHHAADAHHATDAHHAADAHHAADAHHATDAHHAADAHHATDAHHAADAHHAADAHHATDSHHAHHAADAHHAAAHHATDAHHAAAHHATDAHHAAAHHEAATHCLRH

[8] = organism: Mus musculus; test: Inhibition of hemoglobin hydrolysis in mice (Mus musculus) infected with Plasmodium berghei at 10 uM; format: functional

| Compound | IC50 [1] | further results |
| --- | --- | --- |
| O=C(Nc1ccccc1)Nc1cccc(C(=O)/C=C/c2ccc(F)cc2)c1 | > 10 µM | – |
| O=C(Nc1ccccc1)Nc1cccc(C(=O)/C=C/c2ccc3c(c2)OCO3)c1 | > 10 µM | – |
| COc1ccc(/C=C/C(=O)c2ccc(NC(=O)Nc3ccc(Cl)cc3)cc2)cc1 | > 10 µM | – |
| O=C(Nc1ccccc1)Nc1ccc(C(=O)/C=C/c2ccccn2)cc1 | > 10 µM | – |
| COc1cc(/C=C/C(=O)c2ccc(NC(=O)Nc3ccc(Cl)cc3)cc2)cc(OC)c1OC | – | IC50 [2]: 1.8 µM; IC50 [3]: 3 µM |
| Cc1ccc(/C=C/C(=O)c2cccc(NC(=O)Nc3ccccc3)c2)cc1 | – | Inhibition [4]: 74.93%; IC50 [5]: No significant effect; IC50 [3]: 2.74 µM |
| O=C(Nc1ccccc1)Nc1ccc(C(=O)/C=C/c2ccc(F)cc2)cc1 | > 10 µM | – |
| CCN(CC)CCCC(C)Nc1ccnc2cc(Cl)ccc12 (centres undefined) [CHLOROQUINE] | – | Inhibition [6]: 5.15%; inhibition [7]: 86.6% |
| COc1ccc(/C=C/C(=O)c2ccc(NC(=O)Nc3ccccc3)cc2)cc1 | > 10 µM | – |
| O=C(Nc1ccc(Cl)cc1)Nc1ccc(C(=O)/C=C/c2ccc3c(c2)OCO3)cc1 | – | IC50 [2]: 2.5 µM; IC50 [3]: 10 µM |
| Cc1ccc(/C=C/C(=O)c2ccc(NC(=O)Nc3ccc(Cl)cc3)cc2)cc1 | > 10 µM | – |
| O=C(Nc1ccccc1)Nc1cccc(C(=O)/C=C/c2ccc(Cl)cc2Cl)c1 | – | Inhibition [4]: 60.72%; IC50 [5]: No significant effect; IC50 [3]: 2.14 µM |
| O=C(Nc1ccccc1)Nc1ccc(C(=O)/C=C/c2ccc3c(c2)OCO3)cc1 | > 10 µM | – |
| O=C(Nc1ccccc1)Nc1cccc(C(=O)/C=C/c2ccc(F)cc2F)c1 | > 10 µM | – |
| COc1ccc(NC(=O)Nc2ccc(C(=O)/C=C/c3ccc(F)cc3)cc2)cc1 | > 10 µM | – |
| O=C(Nc1ccccc1)Nc1cccc(C(=O)/C=C/c2ccccc2)c1 | > 10 µM | – |
| COc1ccc(/C=C/C(=O)c2cccc(NC(=O)Nc3ccccc3)c2)cc1OC | > 10 µM | – |
| COc1ccc(/C=C/C(=O)c2cccc(NC(=O)Nc3ccccc3)c2)cc1 | > 10 µM | – |
| CC(C)C[C@H](NC(=O)[C@H]1O[C@@H]1C(=O)O)C(=O)NCCCCN=C(N)N [E-64] | – | IC50 [2]: 0.058 µM; IC50 [3]: 2.5 µM |
| O=C(Nc1ccccc1)Nc1ccc(C(=O)/C=C/c2ccc(Cl)cc2Cl)cc1 | > 10 µM | – |
| COc1cccc(/C=C/C(=O)c2cccc(NC(=O)Nc3ccccc3)c2)c1OC | > 10 µM | – |
| O=C(Nc1ccc(Cl)cc1)Nc1ccc(C(=O)/C=C/c2ccc(F)cc2)cc1 | > 10 µM | – |
| COc1ccc(/C=C/C(=O)c2cccc(NC(=O)Nc3ccccc3)c2)c(OC)c1 | > 10 µM | – |
| O=C(Nc1ccc(Cl)cc1)Nc1ccc(C(=O)/C=C/c2ccc(Cl)cc2Cl)cc1 | – | Inhibition [4]: 60.31%; IC50 [2]: 2.5 µM; IC50 [3]: 5 µM |
| O=C(Nc1ccccc1)Nc1cccc(C(=O)/C=C/c2ccc(Cl)cc2)c1 | > 10 µM | – |

| Compound | IC50 [1] | further results |
| --- | --- | --- |
| O=C(Nc1ccccc1)Nc1cccc(C(=O)/C=C/c2ccc(Br)cc2)c1 | – | Inhibition [4]: 66.58%; IC50 [5]: No significant effect; IC50 [3]: 2.1 µM |
| O=C(Nc1ccc(Cl)cc1)Nc1ccc(C(=O)/C=C/c2ccc(Cl)cc2)cc1 | – | IC50 [2]: 2.6 µM; IC50 [3]: 10 µM |
| O=C(Nc1ccccc1)Nc1ccc(C(=O)/C=C/c2ccccc2)cc1 | > 10 µM | – |
| COc1ccc(/C=C/C(=O)c2ccc(NC(=O)Nc3ccc(OC)cc3)cc2)cc1 | > 10 µM | – |
| CC(C)CC(=O)N[C@H](C(=O)N[C@H](C(=O)N[C@@H](CC(C)C)[C@@H](O)CC(=O)N[C@@H](C)C(=O)N[C@@H](CC(C)C)[C@@H](O)CC(=O)O)C(C)C)C(C)C [PEPSTATIN] | – | Inhibition [8]: 91.91% |
| O=C(Nc1ccccc1)Nc1ccc(C(=O)/C=C/c2ccc(Cl)cc2)cc1 | > 10 µM | – |
| Cc1ccc(/C=C/C(=O)c2ccc(NC(=O)Nc3ccccc3)cc2)cc1 | > 10 µM | – |
| O=C(Nc1ccc(Cl)cc1)Nc1ccc(C(=O)/C=C/c2ccc(F)cc2F)cc1 | – | Inhibition [4]: 33.04%; IC50 [2]: 2.6 µM; IC50 [3]: 8 µM |
| COc1ccc(/C=C/C(=O)c2ccc(NC(=O)Nc3ccccc3)cc2)c(OC)c1 | > 10 µM | – |
| COc1ccc(NC(=O)Nc2ccc(C(=O)/C=C/c3ccccc3)cc2)cc1 | > 10 µM | – |
| CC(=O)N[C@@H](CC(C)C)C(=O)N[C@@H](CC(C)C)C(=O)N[C@H](C=O)CCCNC(=N)N [LEUPEPTIN] | – | Inhibition [8]: 87.02%; IC50 [2]: 0.0058 µM; IC50 [3]: 6.26 µM |
| COc1ccc(NC(=O)Nc2ccc(C(=O)/C=C/c3ccc(OC)cc3OC)cc2)cc1 | > 10 µM | – |
| COc1ccc(NC(=O)Nc2ccc(C(=O)/C=C/c3ccc(Cl)cc3)cc2)cc1 | > 10 µM | – |
| O=C(Nc1ccc(Cl)cc1)Nc1ccc(C(=O)/C=C/c2ccccc2)cc1 | – | IC50 [2]: 3.8 µM; IC50 [3]: 9 µM |
| CN(C)c1ccc(/C=C/C(=O)c2cccc(NC(=O)Nc3ccccc3)c2)cc1 | > 10 µM | – |
| COc1ccc(NC(=O)Nc2ccc(C(=O)/C=C/c3ccc(C)cc3)cc2)cc1 | > 10 µM | – |
| O=C(Nc1ccccc1)Nc1ccc(C(=O)/C=C/c2ccc(F)cc2F)cc1 | > 10 µM | – |
| COc1ccc(/C=C/C(=O)c2ccc(NC(=O)Nc3ccc(Cl)cc3)cc2)c(OC)c1 | > 10 µM | – |
| COc1ccc(NC(=O)Nc2ccc(C(=O)/C=C/c3ccc(Cl)cc3Cl)cc2)cc1 | > 10 µM | – |
| COc1cc(/C=C/C(=O)c2ccc(NC(=O)Nc3ccccc3)cc2)cc(OC)c1OC | > 10 µM | – |
| COc1ccc(NC(=O)Nc2ccc(C(=O)/C=C/c3ccc4c(c3)OCO4)cc2)cc1 | > 10 µM | – |
| COc1cc(/C=C/C(=O)c2cccc(NC(=O)Nc3ccccc3)c2)cc(OC)c1OC | – | Inhibition [4]: 51.45%; IC50 [5]: No significant effect; IC50 [3]: 1.76 µM |
| COc1ccc(NC(=O)Nc2ccc(C(=O)/C=C/c3cc(OC)c(OC)c(OC)c3)cc2)cc1 | > 10 µM | – |
| COc1ccc(NC(=O)Nc2ccc(C(=O)/C=C/c3ccc(F)cc3F)cc2)cc1 | > 10 µM | – |
